Results taken from ChEMBL document CHEMBL1148329, “Synthesis and structure-activity studies on N-[5-(1H-imidazol-4-yl)-5,6,7,8-tetrahydro-1-naphthalenyl]methanesulfonamide, an imidazole-containing alpha(1A)-adrenoceptor agonist” (J Med Chem, 2004).

Key:
[1] = target: T1, Alpha-1A adrenergic receptor (Rattus norvegicus, UniProt P43140); test: In vitro binding affinity towards alpha-1A adrenergic receptor of rat submaxillary gland in radioligand binding assay
T1 sequence (P43140 whole entry): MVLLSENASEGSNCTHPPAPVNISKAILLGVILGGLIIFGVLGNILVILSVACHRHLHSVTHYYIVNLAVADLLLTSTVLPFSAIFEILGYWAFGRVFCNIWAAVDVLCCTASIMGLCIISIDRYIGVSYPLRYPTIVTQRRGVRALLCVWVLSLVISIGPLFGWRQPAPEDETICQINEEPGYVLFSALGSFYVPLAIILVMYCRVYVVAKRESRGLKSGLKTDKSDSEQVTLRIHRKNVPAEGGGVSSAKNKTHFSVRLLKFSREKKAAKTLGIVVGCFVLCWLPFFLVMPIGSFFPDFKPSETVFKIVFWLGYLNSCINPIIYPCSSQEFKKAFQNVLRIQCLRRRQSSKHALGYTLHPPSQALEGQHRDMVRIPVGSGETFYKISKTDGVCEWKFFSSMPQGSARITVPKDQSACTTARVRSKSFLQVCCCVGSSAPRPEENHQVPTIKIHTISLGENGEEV
Procedure, shortened: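 Radioligand binding at α1 subtypes: α1A from rat submaxillary gland, α1B hamster clone, α1D rat clone. Run essentially per an earlier method.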

[2] = target: T2, Alpha-1B adrenergic receptor (Rattus norvegicus) (UniProt P15823); test: Efficacy relative to phenylephrine (PE) to constrict tissue containing the alpha-1B adrenergic receptor in rat spleen; type: functional, tissue-based
T2 sequence (whole entry): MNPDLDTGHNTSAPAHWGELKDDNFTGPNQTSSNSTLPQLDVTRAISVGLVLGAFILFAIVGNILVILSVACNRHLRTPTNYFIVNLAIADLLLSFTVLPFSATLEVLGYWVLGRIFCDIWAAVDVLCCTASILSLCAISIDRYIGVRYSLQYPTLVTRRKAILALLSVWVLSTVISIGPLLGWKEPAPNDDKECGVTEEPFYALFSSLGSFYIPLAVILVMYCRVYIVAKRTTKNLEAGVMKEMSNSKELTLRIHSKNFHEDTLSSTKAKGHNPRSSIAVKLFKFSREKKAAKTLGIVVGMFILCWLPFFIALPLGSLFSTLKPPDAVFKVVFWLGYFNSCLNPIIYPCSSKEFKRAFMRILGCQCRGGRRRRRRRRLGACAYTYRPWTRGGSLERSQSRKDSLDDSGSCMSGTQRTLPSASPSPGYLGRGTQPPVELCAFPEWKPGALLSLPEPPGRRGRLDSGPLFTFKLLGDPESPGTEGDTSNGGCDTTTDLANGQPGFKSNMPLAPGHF

[3] = Selectivity is ratio of efficacy of alpha-1B to that of alpha1A adrenoceptor; type: functional
[4] = target: T3, Alpha-1D adrenergic receptor (Rattus norvegicus) (UniProt P23944); test: Efficacy relative to phenylephrine (PE) constrict tissue containing the alpha-1D adrenergic receptor in rat aorta; type: functional, tissue-based
T3 sequence (whole entry): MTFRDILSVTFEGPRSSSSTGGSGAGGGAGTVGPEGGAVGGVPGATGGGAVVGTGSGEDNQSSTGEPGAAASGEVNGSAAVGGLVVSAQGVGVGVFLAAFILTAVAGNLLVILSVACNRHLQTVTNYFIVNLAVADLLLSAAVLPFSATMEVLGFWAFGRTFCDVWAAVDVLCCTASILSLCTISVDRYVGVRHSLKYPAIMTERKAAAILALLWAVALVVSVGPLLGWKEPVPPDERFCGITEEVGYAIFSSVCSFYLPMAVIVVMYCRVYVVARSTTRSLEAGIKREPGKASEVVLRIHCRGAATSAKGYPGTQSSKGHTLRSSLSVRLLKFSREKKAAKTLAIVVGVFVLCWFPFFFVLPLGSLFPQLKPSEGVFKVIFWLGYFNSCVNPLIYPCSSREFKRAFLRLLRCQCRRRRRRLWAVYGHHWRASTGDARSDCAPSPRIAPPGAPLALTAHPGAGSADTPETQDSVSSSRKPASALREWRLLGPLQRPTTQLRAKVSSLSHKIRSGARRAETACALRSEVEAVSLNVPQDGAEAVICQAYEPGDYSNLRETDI
Procedure, shortened: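 α1-agonist dose–response curves in isolated tissue: rabbit urethra (α1A), rat spleen (α1B), rat aorta (α1D). Agonist potency and efficacy read from the concentration–response curves.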

[5] = target: T4, Alpha-2A adrenergic receptor (Rattus norvegicus) (UniProt P22909); conditions: Vas deferens
T4 sequence (whole entry): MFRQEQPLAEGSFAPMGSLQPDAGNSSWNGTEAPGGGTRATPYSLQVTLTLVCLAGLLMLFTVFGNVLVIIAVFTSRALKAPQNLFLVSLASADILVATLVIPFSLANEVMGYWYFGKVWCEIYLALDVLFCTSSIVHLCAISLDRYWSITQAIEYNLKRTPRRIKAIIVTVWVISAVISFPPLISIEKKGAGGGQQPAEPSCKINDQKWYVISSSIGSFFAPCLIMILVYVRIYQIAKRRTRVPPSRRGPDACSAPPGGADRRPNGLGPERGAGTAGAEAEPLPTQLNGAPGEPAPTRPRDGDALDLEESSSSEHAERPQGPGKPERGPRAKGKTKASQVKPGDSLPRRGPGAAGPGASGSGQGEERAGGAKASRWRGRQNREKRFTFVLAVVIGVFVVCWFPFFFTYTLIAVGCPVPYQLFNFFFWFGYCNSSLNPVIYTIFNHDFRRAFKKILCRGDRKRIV

Row | SMILES | Selectivity [3] | Efficacy [4] [%] | other results
1 | O=S(=O)(CC(F)(F)F)Nc1cccc2c1CCCC2c1c[nH]cn1 (single isomer, unassigned; (+)) | – | – | Log Ki [1]: -6.91
2 | CN(c1cccc2c1CCCC2c1c[nH]cn1)S(C)(=O)=O (stereo not drawn) | – | – | Efficacy [2]: 21
3 | COc1ccc(OC)c(C(O)CN)c1 (stereo not drawn) [DESGLYMIDODRINE] | 12 | 68 | –
4 | CC(N)C(O)c1ccccc1 (stereo not drawn) [PHENYLPROPANOLAMINE] | 1 | 91 | Ki [1]: 9.77 µM; pD2 [5]: 5.17
